Consider 18 molecules from ChEMBL document CHEMBL1138290 (J Med Chem, 2007).

One experiment has as its target Tubulin (Sus scrofa, UniProt P02554+P02550). Put plainly: Inhibition of porcine brain tubulin polymerization.
Another experiment deals with K562. The experiment in a line: Antiproliferative activity against human K562 cells after 48 hrs. The format is functional, cell-based. Conditions: K562, 48 h. An outline of the steps:
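Growth of K562 cells measured by counting cells with a hemocytometer after 48 h (2 days) of drug treatment. IC50 is the mean of at least three independent determinations.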

The nature of experiment [1]: Cell cycle arrest in KB/HeLa cells assessed as accumulation at G2/M phase after 24 hrs by flow cytometric analysis. The format is functional, cell-based. Conditions: Homo sapiens. A digest of the protocol:
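Subconfluent KB/HeLa cells exposed to a range of compound concentrations for 24 h. Cell cycle phase distribution determined by flow cytometry. Experiments run at least in duplicate (n = 2).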

Take `CNc1ccc(S(=O)(=O)Oc2c3ccccc3cc3sccc23)cc1`: the IC50 (commonly the concentration that inhibits the measured activity by half) on Tubulin was 290 nM; with K562, 50 nM.
The molecule `COc1ccc(S(=O)(=O)Oc2c3ccccc3c(Cl)c3ccccc23)cc1` gave an IC50 in the experiment on K562 of 350 nM.
In the experiment with K562, `O=S(=O)(Oc1c2ccccc2cc2sccc12)c1ccc(NO)cc1` came in with an IC50 of 400 nM.
Take `Cc1cccc(S(=O)(=O)Oc2c3ccccc3cc3sccc23)c1`: the IC50 was 740 nM at Tubulin and 530 nM with K562.
In the experiment on K562, `COc1cc(N)ccc1S(=O)(=O)Oc1c2ccccc2cc2sccc12` registered an IC50 of 280 nM.
`COc1cc([N+](=O)[O-])ccc1S(=O)(=O)Oc1c2ccccc2cc2sccc12`: in the experiment on K562, 1400 nM corresponded to half-maximal inhibition (IC50).
As to `Nc1ccc(S(=O)(=O)Oc2c3ccccc3cc3sccc23)cc1`, the 50% inhibitory concentration (IC50) against Tubulin worked out at 710 nM; in the experiment with K562, 130 nM.
On the same counts, the results for `O=[N+]([O-])c1ccc(S(=O)(=O)Oc2c3ccccc3cc3sccc23)cc1` are greater than 14000 nM and 2300 nM.
The matching figures for `COc1ccc(S(=O)(=O)Oc2c3ccccc3cc3sccc23)cc1OC`: 1270 nM and 170 nM.
On the same counts, the results for `O=S(=O)(Oc1c2ccccc2cc2sccc12)c1ccccc1` are greater than 14000 nM and 800 nM.
For the molecule `COc1ccc(S(=O)(=O)Oc2c3c(nc4ccccc24)CCCC3)cc1`, the IC50 at Tubulin is greater than 10000 nM; in the experiment on K562, 830 nM.
On the same counts, the results for `COc1ccc(S(=O)(=O)Oc2c3cccc(Cl)c3cc3c(Cl)cccc23)cc1` are greater than 10000 nM and 1700 nM.
`COc1cccc(S(=O)(=O)Oc2c3ccccc3cc3ccccc23)c1`: the IC50 against Tubulin was 390 nM; in the experiment with K562 it was 480 nM.
As to `Cc1ccc(S(=O)(=O)Oc2c3ccccc3cc3sccc23)cc1`, the IC50 at Tubulin is 1050 nM; in the experiment on K562, 440 nM.
For `COc1ccc(C=C2c3ccccc3C(=O)c3ccccc32)cc1O`, in experiment [1], the EC50 (usually the concentration at which the effect is half-maximal) was 200 nM.
Consider `COc1cccc(S(=O)(=O)Oc2c3ccccc3cc3sccc23)c1`, for which the half-inhibitory concentration (IC50) came out at 290 nM against Tubulin and 250 nM in the experiment with K562.
On the same counts, the results for `CN(C)c1ccc(S(=O)(=O)Oc2c3ccccc3cc3sccc23)cc1` are 940 nM and 80 nM.
`COc1ccc(S(=O)(=O)Oc2c3c(Cl)cccc3cc3cccc(Cl)c23)cc1`: the IC50 on Tubulin was greater than 10000 nM; with K562, 10000 nM.
